Assay results published in paper PMC6853148 (Clinical and Translational Science, 2019).
Read-outs that look alike come from different tables or passages of the source.

How the values were obtained:
[1] = 4‐week dog studies, male; no reference given; cited from earlier work
B‐lymphocytes = format: in vivo, healthy female subjects; details: for time for B‐lymphocytes to recover to 90% of baseline levels: average
In short: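 B-lymphocytes counted at baseline and after dosing. Individual post hoc PK estimates were fixed, then a Friberg-type semimechanistic model was fitted with a linear drug effect. It has a proliferation compartment, sequential transit compartments, a circulating pool, and feedback (baseline/current count, exponent γ). Baseline was the median predose count, with IIV. Log-transformed counts were fitted with additive residual error and checked by goodness-of-fit plots. Simulations covered single doses.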

P‐glycoprotein = details: cited from earlier work
[2] = cited from earlier work
[3] = Population PK model of venetoclax in healthy subjects; format: in vivo, healthy female subjects
In short: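 Pooled data from 203 healthy women (21–65 y, BMI 18.6–30.1 kg/m2) given oral doses of 10–400 mg, 1–4 times with ≥7-day washout, after a 10-h fast or within 30 min of a low/moderate/high-fat breakfast. Serial plasma sampling up to 96 h; assayed by liquid–liquid extraction LC-MS/MS. Two-compartment nonlinear mixed-effects model with lagged first-order absorption, exponential IIV on CL/F, Vc/F and F, and combined residual error. Covariates kept by backward elimination (P < 0.01); low-fat meal as reference.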

[4] = system: breast cancer resistance protein; details: cited from earlier work
CYP3A = details: cited from earlier work
B cells = details: patients with rheumatoid arthritis; cited from earlier work
[5] = model simulation, 200 mg single dose
[6] = covariate effect on bio-availability relative to low-fat meal

In the case of `CC1(C)CCC(CN2CCN(c3ccc(C(=O)NS(=O)(=O)c4ccc(NCC5CCOCC5)c([N+](=O)[O-])c4)c(Oc4cnc5[nH]ccc5c4)c3)CC2)=C(c2ccc(Cl)cc2)C1` [venetoclax, Venetoclax], the toxicology finding [1] is listed as “testicular toxicity (germ cell loss)”, the “B‐cell count recovered to 90% of baseline” value (B‐lymphocytes; even at the 400 mg dose) is listed as no more than 2 months and the “Slope of drug effect” value (B‐lymphocytes; linear drug effect on B-lymphocytes, PD model parameter estimate) is listed as 20.9. For the same compound, the “decrease in B‐lymphocytes” value (B‐lymphocytes; [5]) was 24% (15–35%), the “time for B‐lymphocytes to recover to 90% of baseline levels” value (B‐lymphocytes; [5]) was 48 (21–64) days and the “time for B‐lymphocytes to recover to 90% of baseline levels” value (B‐lymphocytes; model simulation, 400 mg single dose) was 59 (30–66) days. The “recovery of B‐lymphocytes to 90% of baseline levels” value (B‐lymphocytes; model simulation, three 200 mg doses every week or every other week) was no more than 2 months, the “time for B‐cell count to rise back to baseline” value (B‐lymphocytes; simulations/observed data) was 2–3 months and the “P‐glycoprotein transporter substrate” value (P‐glycoprotein) was “substrate”. For the same compound, the “increase of venetoclax exposures by food” value ([2]; compared with fasting conditions) was “threefold to fivefold”, the “mean terminal elimination half‐life” value ([2]; healthy subjects) was 17 h and the “mean terminal elimination half‐life” value ([2]; subjects with severe hepatic impairment) was 35 h. The “Fasting on F1” value [3, 6] was 0.29, the “Moderate/high‐fat on F1” value [3, 6] was 1.47 and the “Chinese on F1” value ([3]; covariate effect on bio-availability, Chinese ethnicity) was 1.53. For the same compound, the “Azithromycin on F1” value ([3]; covariate effect on bio-availability, coadministration of azithromycin) was 0.65, the “Rifampin on F1” value ([3]; covariate effect on bio-availability, coadministration of rifampin) was 4.91 and the “Low fat on F1” value ([3]; covariate effect on bio-availability, low-fat meal is the reference category) was 1. For the same compound, the Vd ([3]; female, human, plasma, oral) was 99 L, the “higher bioavailability with coadministration of rifampin” value ([3]; in vivo) was 391% and the “higher clearance with coadministration of rifampin” value ([3]; in vivo) was 167%. For the same compound, the “lower bio‐availability with coadministration of azithromycin” value ([3]; in vivo) was 35%, the “Dose nonlinearity on F1” value ([3]; parameter Fixed, not estimated) was −0.178 and the “ALAG, absorption lag time” value ([3]; population PK estimate) was 0.04 days. For the same compound, the “KA, absorption rate” value ([3]; population PK estimate) was 3.83 day⁻¹, the “CL/F, apparent clearance” value ([3]; population PK estimate, oral, healthy subjects) was 449 L/day and the “higher bio‐availability with a moderate/high‐fat meal” value ([3]; relative to a low‐fat meal) was 47%. The “lower bio‐availability under fasting conditions” value ([3]; relative to a low‐fat meal) was 71%, the “breast cancer resistance protein transporter substrate” value [4] was “substrate” and the metabolizing enzyme (CYP3A) was “mainly metabolized by CYP3A”.
For rituximab, the “time of reduction in B cells from circulation postinfusion” value (B cells) is given as 1–28 weeks.
